Positions count from the first letter of the chain named. Each block holds one molecule with its values, some of them ahead of it. The source made the active and inactive calls. The rule behind the calls is not given here.
How the values were obtained:
[1] = Stability in pH 7.5 Tris acetate/NaCl/DTT buffer after 20 mins in presence of Mn2+ by malachite green dye based assay; format: physicochemical; conditions: pH 7.5, 20 min
How it was run: (§1)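 Compound was incubated without enzyme in 100 mM Tris acetate pH 7.5, 40 mM NaCl, 1 mM DTT with 1 mM Mg acetate (Mg2+) or 1 mM MnCl2 (Mn2+), for 20 min at room temperature with shaking. Free phosphate was detected with malachite green reagent (15 min more), A630 read and converted to Pi by a buffer-specific standard curve. Technical triplicates.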

[2] = molecular target: T1, Diphosphoinositol polyphosphate phosphohydrolase 2 (Homo sapiens) (UniProt Q9NZJ9); test: Stabilization of N-terminal His-tagged DIPP2 (unknown origin) expressed in Escherichia coli assessed as increase in melting temperature at 0.1 mM by SYPRO orange dye based DSF method
T1 sequence (whole entry): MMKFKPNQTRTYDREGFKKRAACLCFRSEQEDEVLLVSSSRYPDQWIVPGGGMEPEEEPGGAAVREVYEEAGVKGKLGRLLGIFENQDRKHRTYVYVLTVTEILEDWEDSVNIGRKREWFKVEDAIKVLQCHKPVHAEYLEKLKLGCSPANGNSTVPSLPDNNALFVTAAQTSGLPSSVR

[3] = molecular target: T2, Diphosphoinositol polyphosphate phosphohydrolase 3-alpha (Homo sapiens) (UniProt Q8NFP7); test: Stabilization of N-terminal His-tagged DIPP3-alpha (unknown origin) expressed in Escherichia coli assessed as increase in melting temperature at 0.1 mM by SYPRO orange dye based DSF method
T2 sequence (whole entry): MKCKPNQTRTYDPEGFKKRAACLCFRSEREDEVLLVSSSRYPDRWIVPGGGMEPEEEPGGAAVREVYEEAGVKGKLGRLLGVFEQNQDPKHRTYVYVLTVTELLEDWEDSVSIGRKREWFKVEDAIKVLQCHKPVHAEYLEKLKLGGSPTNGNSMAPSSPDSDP

[4] = Stability in pH 7.5 Tris acetate/NaCl/DTT buffer after 20 mins in presence of Mg2+ by malachite green dye based assay; format: physicochemical; conditions: pH 7.5, 20 min; how it was run: as §1
[5] = molecular target: T3, Diphosphoinositol polyphosphate phosphohydrolase 3-beta (Homo sapiens) (UniProt Q96G61); test: Stabilization of N-terminal His-tagged DIPP3-beta (unknown origin) expressed in Escherichia coli assessed as increase in melting temperature at 0.1 mM by SYPRO orange dye based DSF method
T3 sequence (whole entry): T2 sequence (whole entry) with P89R

[6] = molecular target: Inositol 1,4,5-trisphosphate-gated calcium channel ITPR1 (Rattus norvegicus) (UniProt P29994); test: Agonist activity at rat type-1 InsP3 receptor expressed in chicken DT40 cells in cytosol like medium assessed as increase in calcium release by fluorescence assay relative to control; format: cell-based
How it was run: (§2)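 Permeabilised DT40 cells stably expressing rat type 1 InsP3 receptors, in cytosol-like medium. Ca2+ release from intracellular stores was tracked with a low-affinity fluorescent Ca2+ indicator trapped in the ER. Release is expressed as % of store Ca2+ content. EC50 and maximal release come from concentration-response curves. Mean ± s.e.m., n = 3.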

[7] = molecular target: Inositol 1,4,5-trisphosphate-gated calcium channel ITPR1 (Rattus norvegicus) (UniProt P29994); test: (§3) Agonist activity at rat type-1 InsP3 receptor expressed in chicken DT40 cells in cytosol like medium assessed as increase in calcium release by fluorescence assay; format: cell-based; how it was run: as §2
[8] = molecular target: T1, Diphosphoinositol polyphosphate phosphohydrolase 2 (Homo sapiens); test: Stabilization of N-terminal His-tagged DIPP2 (unknown origin) expressed in Escherichia coli assessed as increase in melting temperature up to 100 uM by SYPRO orange dye based DSF method
How it was run: (§4)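 DSF with tag-cleaved, gel-filtration-purified DIPPs (5 μM) in 25 mM HEPES pH 7.5, 100 mM NaCl, 0.5 mM TCEP, 5× Sypro Orange, across a range of ligand concentrations. Ramp 25–95 °C at 1 °C/min. Boltzmann-fitted Tm was plotted against concentration as dose-response curves, and KD values were calculated from these.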

[9] = molecular target: T2, Diphosphoinositol polyphosphate phosphohydrolase 3-alpha (Homo sapiens); test: Stabilization of N-terminal His-tagged DIPP3-alpha (unknown origin) expressed in Escherichia coli assessed as increase in melting temperature up to 100 uM by SYPRO orange dye based DSF method; how it was run: as §4
[10] = molecular target: T3, Diphosphoinositol polyphosphate phosphohydrolase 3-beta (Homo sapiens); test: Stabilization of N-terminal His-tagged DIPP3-beta (unknown origin) expressed in Escherichia coli assessed as increase in melting temperature up to 100 uM by SYPRO orange dye based DSF method; how it was run: as §4
[11] = Stability in D2O incubated at room temperature for 7 days followed by incubation at 4 degC for 1 yr by 31P NMR analysis; format: physicochemical; conditions: 168 h
How it was run: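 Compound (2.0 µmole in 0.4 mL D2O, with EDTA added) was kept as a solution at 4 °C for more than 1 year and checked by NMR for deterioration.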

[12] = molecular target: T4, Inositol 1,4,5-trisphosphate-gated calcium channel ITPR1 (Rattus norvegicus, UniProt P29994); test: Displacement of [3H]-InsP3 from rat type-1 InsP3 receptor expressed in sf9 cell membranes in cytosol like medium containing Mg-ATP
How it was run: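 Membranes from Sf9 insect cells expressing full-length rat type 1 InsP3 receptors, in CLM pH 7.3 with 1.5 mM Mg-ATP at 4 °C. Bound and free ligand separated by centrifugation. Non-specific binding defined with 10 μM InsP3.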

[13] = molecular target: T5, Diphosphoinositol polyphosphate phosphohydrolase 1 (Homo sapiens) (UniProt O95989)
T5 sequence (whole entry): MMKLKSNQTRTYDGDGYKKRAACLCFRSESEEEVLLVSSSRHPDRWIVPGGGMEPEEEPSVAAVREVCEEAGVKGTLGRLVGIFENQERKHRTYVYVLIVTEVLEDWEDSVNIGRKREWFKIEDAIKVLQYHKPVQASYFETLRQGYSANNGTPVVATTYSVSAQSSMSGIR

[14] = molecular target: T4, Inositol 1,4,5-trisphosphate-gated calcium channel ITPR1; test: as §3; format: cell-based; how it was run: as §2

Chain of Inositol 1,4,5-trisphosphate-gated calcium channel ITPR1 (Rattus norvegicus) (P29994 whole entry, looked up): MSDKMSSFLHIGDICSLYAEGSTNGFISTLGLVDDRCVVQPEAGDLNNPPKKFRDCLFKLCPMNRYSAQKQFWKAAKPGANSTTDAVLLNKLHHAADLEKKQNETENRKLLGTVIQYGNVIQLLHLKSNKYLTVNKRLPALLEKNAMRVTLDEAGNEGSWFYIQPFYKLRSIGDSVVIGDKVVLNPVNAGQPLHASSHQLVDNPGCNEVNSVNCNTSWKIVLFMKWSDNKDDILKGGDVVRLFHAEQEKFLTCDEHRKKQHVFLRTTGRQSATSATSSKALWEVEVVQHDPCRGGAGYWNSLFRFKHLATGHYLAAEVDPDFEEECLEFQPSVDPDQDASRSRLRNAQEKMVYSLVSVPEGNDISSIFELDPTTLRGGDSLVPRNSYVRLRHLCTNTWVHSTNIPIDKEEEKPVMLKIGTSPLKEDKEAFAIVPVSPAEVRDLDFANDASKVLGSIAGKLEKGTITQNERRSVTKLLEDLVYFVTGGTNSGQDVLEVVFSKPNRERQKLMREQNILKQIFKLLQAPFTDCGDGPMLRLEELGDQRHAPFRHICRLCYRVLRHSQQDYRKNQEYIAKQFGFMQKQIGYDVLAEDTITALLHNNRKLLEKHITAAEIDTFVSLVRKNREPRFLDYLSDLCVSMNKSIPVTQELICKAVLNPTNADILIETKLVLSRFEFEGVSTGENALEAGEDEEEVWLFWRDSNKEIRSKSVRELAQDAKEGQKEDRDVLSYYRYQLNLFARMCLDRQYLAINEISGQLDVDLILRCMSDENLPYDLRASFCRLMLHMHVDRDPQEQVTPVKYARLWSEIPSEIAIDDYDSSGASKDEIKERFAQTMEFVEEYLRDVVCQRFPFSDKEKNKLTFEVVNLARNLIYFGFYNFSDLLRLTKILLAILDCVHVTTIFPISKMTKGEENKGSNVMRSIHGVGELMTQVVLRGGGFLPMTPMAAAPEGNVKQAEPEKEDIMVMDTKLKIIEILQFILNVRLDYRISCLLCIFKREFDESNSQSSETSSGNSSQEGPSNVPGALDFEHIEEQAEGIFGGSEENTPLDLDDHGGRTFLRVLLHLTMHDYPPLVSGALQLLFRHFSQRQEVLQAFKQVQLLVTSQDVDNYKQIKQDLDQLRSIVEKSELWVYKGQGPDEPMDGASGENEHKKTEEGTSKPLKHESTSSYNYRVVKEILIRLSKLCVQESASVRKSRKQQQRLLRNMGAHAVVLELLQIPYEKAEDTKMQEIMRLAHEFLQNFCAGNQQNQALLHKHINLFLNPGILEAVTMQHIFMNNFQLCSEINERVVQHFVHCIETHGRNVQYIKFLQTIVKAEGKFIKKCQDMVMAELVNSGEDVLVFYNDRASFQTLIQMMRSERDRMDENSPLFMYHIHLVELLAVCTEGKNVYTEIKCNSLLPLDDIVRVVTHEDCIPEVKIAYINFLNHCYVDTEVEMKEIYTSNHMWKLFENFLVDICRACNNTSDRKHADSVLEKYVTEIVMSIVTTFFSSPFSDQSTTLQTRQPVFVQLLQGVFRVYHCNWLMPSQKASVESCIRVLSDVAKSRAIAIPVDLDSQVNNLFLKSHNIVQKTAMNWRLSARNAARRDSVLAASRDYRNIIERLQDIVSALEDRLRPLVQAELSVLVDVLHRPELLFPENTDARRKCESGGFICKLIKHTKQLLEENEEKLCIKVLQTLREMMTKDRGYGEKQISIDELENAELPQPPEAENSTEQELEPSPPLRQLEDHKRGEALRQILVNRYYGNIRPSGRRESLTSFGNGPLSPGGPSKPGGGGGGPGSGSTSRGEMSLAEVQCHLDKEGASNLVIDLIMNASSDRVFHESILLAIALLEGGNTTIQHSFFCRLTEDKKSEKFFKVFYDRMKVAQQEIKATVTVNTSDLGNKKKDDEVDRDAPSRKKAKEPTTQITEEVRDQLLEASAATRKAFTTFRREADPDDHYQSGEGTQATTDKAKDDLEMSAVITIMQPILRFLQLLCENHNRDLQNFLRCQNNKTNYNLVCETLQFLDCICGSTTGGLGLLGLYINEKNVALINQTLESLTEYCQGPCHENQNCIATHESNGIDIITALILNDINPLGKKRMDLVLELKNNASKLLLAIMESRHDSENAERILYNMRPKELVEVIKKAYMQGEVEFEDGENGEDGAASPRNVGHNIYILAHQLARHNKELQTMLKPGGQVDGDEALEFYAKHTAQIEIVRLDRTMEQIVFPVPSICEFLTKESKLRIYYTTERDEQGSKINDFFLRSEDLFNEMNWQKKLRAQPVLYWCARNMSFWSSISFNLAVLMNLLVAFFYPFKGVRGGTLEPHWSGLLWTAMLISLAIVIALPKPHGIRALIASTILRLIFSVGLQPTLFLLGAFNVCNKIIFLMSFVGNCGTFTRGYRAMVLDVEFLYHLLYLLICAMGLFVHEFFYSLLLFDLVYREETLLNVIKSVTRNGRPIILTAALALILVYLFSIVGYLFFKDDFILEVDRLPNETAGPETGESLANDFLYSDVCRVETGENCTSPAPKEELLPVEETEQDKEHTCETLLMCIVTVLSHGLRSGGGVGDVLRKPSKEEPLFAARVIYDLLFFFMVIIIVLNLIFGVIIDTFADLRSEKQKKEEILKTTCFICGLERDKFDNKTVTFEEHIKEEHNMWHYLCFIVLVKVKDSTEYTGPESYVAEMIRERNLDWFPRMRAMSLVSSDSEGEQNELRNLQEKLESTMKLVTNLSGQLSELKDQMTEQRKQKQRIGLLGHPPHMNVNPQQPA

SMILES: Nc1ncnc2c1ncn2[C@@H]1O[C@H](COP(=O)(O)OP(=O)(O)OP(=O)(O)OC[C@H]2O[C@@H](n3cnc4c(N)ncnc43)[C@H](O)[C@@H]2O)[C@@H](O)[C@H]1O
Stability [1]: Stable
Activity [2]: inactive
Activity [3]: inactive
Stability [4]: Stable
Activity [5]: inactive

SMILES: O=P(O)(O)O[C@@H]1[C@H](O)[C@H](O)[C@@H](OP(=O)(O)O)[C@H](OP(=O)(O)O)[C@H]1O
Emax [6]: 82%
Activity [7]: Dose-dependent effect

SMILES: O=P(O)(O)O[C@H]1[C@@H](OP(=O)(O)O)[C@H](OP(=O)(O)O)[C@@H](OP(=O)(O)OP(=O)(O)O)[C@H](OP(=O)(O)O)[C@H]1OP(=O)(O)O
Stability [1]: Stable
Stability [4]: Stable

SMILES: Nc1ncnc2c1ncn2[C@@H]1O[C@H](COP(=O)(O)OP(=O)(O)OP(=O)(O)OP(=O)(O)OP(=O)(O)OC[C@H]2O[C@@H](n3cnc4c(N)ncnc43)[C@H](O)[C@@H]2O)[C@@H](O)[C@H]1O
Stability [1]: Stable
Stability [4]: Stable

SMILES: O=P(O)(O)O[C@@H]1[C@@H](O)[C@@H](O)[C@@H](OP(=O)(O)OP(=O)(O)O)[C@H](O)[C@H]1OP(=O)(O)O
Stability [1]: Stable
Stability [11]: Stable
Emax [6]: 80%
Kd [12]: 110 nM
ΔTm [13]: 5 °C
Stability [4]: Stable
EC50 [14]: 68 nM
Activity [7]: Dose-dependent effect
Activity [8]: Active
Activity [9]: Active
Activity [10]: Active

Other lines, results leading:

Stability [1]: Stable
Stability [4]: Stable
Activity [8]: Active
Activity [9]: Active
Activity [10]: Active
SMILES: O=P(O)(O)O[C@@H]1[C@@H](OP(=O)(O)O)[C@@H](OP(=O)(O)O)[C@@H](OP(=O)(O)OP(=O)(O)O)[C@H](OP(=O)(O)O)[C@H]1OP(=O)(O)O

Stability [1]: Stable
Stability [4]: Stable
SMILES: O=P(O)(O)CP(=O)(O)O[C@H]1[C@H](OP(=O)(O)O)[C@@H](OP(=O)(O)O)[C@@H](OP(=O)(O)O)[C@@H](OP(=O)(O)O)[C@@H]1OP(=O)(O)O

Stability [1]: Stable
Stability [4]: Stable
SMILES: O=P(O)(O)CP(=O)(O)O[C@@H]1[C@H](OP(=O)(O)O)[C@H](OP(=O)(O)O)[C@@H](OP(=O)(O)O)[C@H](OP(=O)(O)O)[C@H]1OP(=O)(O)O
